Reference: ChEMBL document CHEMBL1143394, “Benzopyridooxathiazepine derivatives as novel potent antimitotic agents” (Bioorg Med Chem, 2009)

Key:
L1210 [1] = test: Cytotoxicity against mouse L1210 cells after 48 hrs by MTT assay; assay type: functional, cell-based; details: L1210, 48 h
Procedure, shortened: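 Murine L1210 cells in RPMI 1640 with 10% FCS, glutamine, antibiotics and HEPES pH 7.4, exposed 48 h to graded concentrations. MTT added for 4 h at 37 °C, formazan dissolved in DMSO, OD 540 nm. IC50 (50% OD reduction vs untreated controls) by linear regression on linear zone of dose–response; triplicate.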

A549 = test: Cytotoxicity against human A549 cells after 96 hrs by MTA assay; assay type: functional
Procedure, shortened: (§1)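 Adherent DU145, HT29, A549, KB 3-1 and KB-A1 cells grown in RPMI 1640 with 10% FCS, 2 mM glutamine, antibiotics and HEPES pH 7.4. Seeded, grown 2 days, then exposed to compound 96 h (about 4 doubling times). MTT added for 4 h at 37 °C, formazan dissolved in DMSO, read at 540 nm. IC50 from linear regression on linear part of dose–response; triplicate.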

DU-145 = test: Cytotoxicity against human DU145 cells after 96 hrs by MTA assay; assay type: functional; procedure, shortened: as §1
L1210 [2] = test: Cell cycle arrest in mouse L1210 cells assessed as accumulation at G1 phase at 200 nM after 21 hrs by flow cytometry using propidium iodide staining; assay type: functional
Procedure, shortened: (§2)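 L1210 cells exposed to compound for 21 h (two doubling times), fixed in 70% ethanol, washed, stained 30 min at 20 °C in D-PBS with RNAse and propidium iodide; 10⁴ cells per sample analysed by flow cytometry for G1, S, G2+M and 8N (tetraploid) fractions.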

L1210 [3] = test: Cell cycle arrest in mouse L1210 cells assessed as accumulation at S phase at 200 nM after 21 hrs by flow cytometry using propidium iodide staining; assay type: functional; procedure, shortened: as §2
L1210 [4] = test: Cell cycle arrest in mouse L1210 cells assessed as accumulation at G2/M phase at 200 nM after 21 hrs by flow cytometry using propidium iodide staining; assay type: functional; procedure, shortened: as §2
L1210 [5] = test: Cell cycle arrest in mouse L1210 cells assessed as accumulation of tetraploid cells at 200 nM after 21 hrs by flow cytometry using propidium iodide staining; assay type: functional; procedure, shortened: as §2
HT-29 = test: Cytotoxicity against human HT29 cells after 96 hrs by MTA assay; assay type: functional; procedure, shortened: as §1
L1210 [6] = test: Cell cycle arrest in mouse L1210 cells assessed as accumulation at G1 phase at 100 nM after 21 hrs by flow cytometry using propidium iodide staining; assay type: functional; procedure, shortened: as §2
L1210 [7] = test: Cell cycle arrest in mouse L1210 cells assessed as accumulation at S phase at 100 nM after 21 hrs by flow cytometry using propidium iodide staining; assay type: functional; procedure, shortened: as §2
L1210 [8] = test: Cell cycle arrest in mouse L1210 cells assessed as accumulation at G2/M phase at 100 nM after 21 hrs by flow cytometry using propidium iodide staining; assay type: functional; procedure, shortened: as §2
L1210 [9] = test: Cell cycle arrest in mouse L1210 cells assessed as accumulation of tetraploid cells at 100 nM after 21 hrs by flow cytometry using propidium iodide staining; assay type: functional; procedure, shortened: as §2
L1210 [10] = test: Cell cycle arrest in mouse L1210 cells assessed as accumulation at G1 phase at 50 nM after 21 hrs by flow cytometry using propidium iodide staining; assay type: functional; procedure, shortened: as §2
L1210 [11] = test: Cell cycle arrest in mouse L1210 cells assessed as accumulation at S phase at 50 nM after 21 hrs by flow cytometry using propidium iodide staining; assay type: functional; procedure, shortened: as §2
L1210 [12] = test: Cell cycle arrest in mouse L1210 cells assessed as accumulation at G2/M phase at 50 nM after 21 hrs by flow cytometry using propidium iodide staining; assay type: functional; procedure, shortened: as §2
L1210 [13] = test: Cell cycle arrest in mouse L1210 cells assessed as accumulation of tetraploid cells at 50 nM after 21 hrs by flow cytometry using propidium iodide staining; assay type: functional; procedure, shortened: as §2
[14] = Inhibition of tubulin polymerization
L1210 [15] = test: Cell cycle arrest in mouse L1210 cells assessed as accumulation at G2/M phase at 25 nM after 21 hrs by flow cytometry using propidium iodide staining; assay type: functional; procedure, shortened: as §2
[16] = Cytotoxicity against adriamycin-resistant human KB-A1 cells after 96 hrs by MTA assay; assay type: functional; procedure, shortened: as §1
[17] = Cytotoxicity against human KB-3-1 cells after 96 hrs by MTA assay; assay type: functional; procedure, shortened: as §1
L1210 [18] = test: Cell cycle arrest in mouse L1210 cells assessed as accumulation at G1 phase at 25 nM after 21 hrs by flow cytometry using propidium iodide staining; assay type: functional; procedure, shortened: as §2
L1210 [19] = test: Cell cycle arrest in mouse L1210 cells assessed as accumulation at S phase at 25 nM after 21 hrs by flow cytometry using propidium iodide staining; assay type: functional; procedure, shortened: as §2
L1210 [20] = test: Cell cycle arrest in mouse L1210 cells assessed as accumulation of tetraploid cells at 25 nM after 21 hrs by flow cytometry using propidium iodide staining; assay type: functional; procedure, shortened: as §2
P388 [21] = test: Antitumor activity against mouse P388 cells xenografted in B6D2F1 mouse at 100 mg/kg, iv relative to control; assay type: functional
Procedure, shortened: (§3)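 P388 leukaemia cells inoculated ip at 10⁶ cells/mouse into B6D2F1 mice on day 0; compound given once ip or iv on day 1. Result expressed as % T/C = median survival time of treated over untreated controls ×100.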

P388 [22] = test: Antitumor activity against mouse P388 cells xenografted in B6D2F1 mouse at 50 to 100 mg/kg, ip relative to control; assay type: functional; details: dose mg/kg 50-100; route intraperitoneal; procedure, shortened: as §3
[23] = Metabolic stability in mouse liver microsomes assessed as bioavailability; assay type: ADME, Microsome; details: read-out: Metabolic Bioavailability
[24] = Metabolic stability in human liver microsomes assessed as bioavailability; assay type: ADME, Microsome; details: read-out: Metabolic Bioavailability
P388 [25] = test: Antitumor activity against mouse P388 cells xenografted in B6D2F1 mouse assessed as survivality at 100 mg/kg, iv; assay type: functional
Procedure, shortened: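 P388 murine leukemia cells inoculated intraperitoneally (10⁶ cells/mouse) into B6D2F1 mice on day 0. Single intravenous dose given on day 1. Readout is percent T/C: median survival time of treated mice divided by median survival time of controls, ×100.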

P388 [26] = test: Antitumor activity against mouse P388 cells xenografted in B6D2F1 mouse assessed as survivality at 50 to 100 mg/kg, ip; assay type: functional; details: dose mg/kg 50-100, route intraperitoneal

## COc1ccc(CCN2c3cc(OC)ccc3OS(=O)(=O)c3cccnc32)cc1
L1210 [1]
  IC50: 11.2 µM

## COc1ccc(CCN2C=CC=C3C2=Nc2cc(OC)ccc2OS3(=O)=O)cc1
A549
  Activity: 99.1 nM
DU-145
  Activity: 116 nM
L1210 [1]
  IC50: 0.043 µM
L1210 [2]
  Activity: 8%
L1210 [3]
  Activity: 11%
L1210 [4]
  Activity: 22%
L1210 [5]
  Activity: 59%

## COc1ccc(CCCN2c3ccccc3OS(=O)(=O)c3cccnc32)cc1
L1210 [1]
  IC50: 15.4 µM

## COc1cc(CCN2C=CC=C3C2=Nc2ccccc2OS3(=O)=O)cc(OC)c1OC
L1210 [1]
  IC50: 27.7 µM

## COc1ccc(CCN2C=CC=C3C2=Nc2ccccc2NS3(=O)=O)cc1
L1210 [1]
  IC50: 0.3 µM

## COc1ccc(CCCN2C=CC=C3C2=Nc2ccccc2OS3(=O)=O)cc1
L1210 [1]
  IC50: 8.6 µM

## COc1ccc(CCN2C=CC=C3C2=Nc2cc(C)ccc2OS3(=O)=O)cc1
HT-29
  Activity: 50.2 nM
L1210 [1]
  IC50: 0.037 µM
L1210 [6]
  Activity: 4%
L1210 [7]
  Activity: 3%
L1210 [8]
  Activity: 17%
L1210 [9]
  Activity: 75%

## COc1ccc(CN2C=CC=C3C2=Nc2ccccc2OS3(=O)=O)cc1
L1210 [1]
  IC50: 3.2 µM

## COc1ccccc1CCN1C=CC=C2C1=Nc1ccccc1OS2(=O)=O
L1210 [1]
  IC50: 14.8 µM

## O=S1(=O)Oc2ccccc2N=C2C1=CC=CN2CCc1ccc(OCc2ccccc2)cc1
L1210 [1]
  IC50: > 100 µM

## COc1ccc(CCN2C=CC=C3C2=Nc2cc(Cl)ccc2OS3(=O)=O)cc1
HT-29
  Activity: 27.1 nM
DU-145
  Activity: 42.3 nM
L1210 [1]
  IC50: 0.027 µM
L1210 [10]
  Activity: 3%
L1210 [11]
  Activity: 3%
L1210 [12]
  Activity: 29%
L1210 [13]
  Activity: 65%

## COc1ccc(CN2c3ccccc3OS(=O)(=O)c3cccnc32)cc1
L1210 [1]
  IC50: 0.77 µM

## O=S1(=O)Oc2ccccc2N(CCc2cccc3ccccc23)c2ncccc21
L1210 [1]
  IC50: > 100 µM

## COc1ccc(CCN2c3ccccc3OS(=O)(=O)c3cccnc32)cc1
L1210 [1]
  IC50: 26.5 µM

## O=S1(=O)Oc2ccccc2N=C2C1=CC=CN2CCc1cccc2ccccc12
L1210 [1]
  IC50: 9.6 µM

## COc1cc([C@@H]2c3cc4c(cc3C[C@H]3COC(=O)[C@@H]32)OCO4)cc(OC)c1OC
[14]
  INH: 2.4 µM

## COc1ccc(CCN2c3cc(C)ccc3OS(=O)(=O)c3cccnc32)cc1
L1210 [1]
  IC50: 22.5 µM

## COc1ccccc1CCN1c2ccccc2OS(=O)(=O)c2cccnc21
L1210 [1]
  IC50: > 10 µM

## O=S1(=O)Oc2ccccc2N=C2C1=CC=CN2CCc1ccc(O)cc1
L1210 [1]
  IC50: 0.6 µM

## COc1cc(CCN2c3ccccc3OS(=O)(=O)c3cccnc32)cc(OC)c1OC
L1210 [1]
  IC50: 36.8 µM

## O=S1(=O)Oc2ccccc2N=C2C1=CC=CN2CCc1ccc(-c2ccccc2)cc1
L1210 [1]
  IC50: 5 µM

## COc1cccc(CCN2C=CC=C3C2=Nc2ccccc2OS3(=O)=O)c1
L1210 [1]
  IC50: 0.8 µM

## COc1ccc(CCN2C=CC=C3C2=Nc2ccccc2OS3(=O)=O)cc1
L1210 [15]
  Activity: 25%
[16]
  Activity: 13.2 nM
[17]
  Activity: 16 nM
HT-29
  Activity: 10 nM
A549
  Activity: 11.5 nM
DU-145
  Activity: 17 nM
L1210 [1]
  IC50: 0.0095 µM
L1210 [18]
  Activity: 4%
L1210 [19]
  Activity: 3%
L1210 [20]
  Activity: 60%
[14]
  INH: 2.2 µM
P388 [21]
  T/C: 141%
P388 [22]
  T/C: 161%
[23]
  bioavailability: < 12%
[24]
  bioavailability: < 12%
P388 [25]
  Activity: 41%
P388 [26]
  Activity: 61%
